Assay results: ChEMBL document CHEMBL4145684 (J Med Chem, 2018)
pIC50: −log10 of the molar value. The source made the active and inactive calls. No cut-off for these calls is given here.

Key:
[1] = AUC (0 to infinity) in mouse at 10 mg/kg, po; assay type: ADME, organism-based; design: dose 10 mg/kg, route oral, time infinity; conditions: in vivo
[2] = Cmax in rat at 10 mg/kg, po; assay type: ADME, organism-based; design: dose 10 mg/kg, route oral; conditions: in vivo
In short: (§1)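 Mouse or rat PK: single intravenous dose 3 mg/kg or oral dose 10 mg/kg, vehicle PEG400/PVP/Tween 80/0.5% CMC in water (9:0.5:0.5:90).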

MCF7 [3] = assay: Antiproliferative activity against human MCF7 cells assessed as reduction in cell proliferation in RPMI containing 10% FBS incubated for 5 days by Cell-titer-Glo assay; assay type: functional, cell-based; conditions: MCF7, 120 h
In short: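 MCF-7 cells, 640/well in RPMI with 10% FBS and 20 mM HEPES, adhered overnight; 10-point 1:5 dilution series (10–0.000005 µM final) for 5 days. CellTiter-Glo luminescence, cell-free medium background subtracted, percent viability vs untreated cells; n ≥ 3.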

[4] = Clearance in rat at 3 mg/kg, iv; assay type: ADME, organism-based; conditions: in vivo; in short: as §1
[5] = Oral bioavailability in mouse at 10 mg/kg; assay type: ADME, organism-based; conditions: in vivo; in short: as §1
[6] = AUC in mouse at 10 mg/kg, po; assay type: ADME, organism-based; conditions: in vivo; in short: as §1
[7] = Half life in rat at 3 mg/kg, iv; assay type: ADME, organism-based; conditions: in vivo; in short: as §1
[8] = Volume of distribution at steady state in rat at 3 mg/kg, iv; assay type: ADME, organism-based; conditions: in vivo, read-out: Vdss; in short: as §1
[9] = Oral bioavailability in rat at 10 mg/kg; assay type: ADME, organism-based; conditions: in vivo; in short: as §1
Rattus norvegicus [10] = assay: In-vivo inverse agonist activity at ERalpha in CD-IGS rat assessed as reduction in uterine wet weight at 10 mg/kg, po dosed daily for 3 days by gavage and measured 24 hrs after last dose by immature rat uterine wet weight assay relative to basal level; assay type: functional, organism-based
In short: (§2)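 Immature CD-IGS rats given compound orally for 3 days without ethynyl estradiol (agonist mode); on day 4, 24 h after dosing, uterus removed and weighed; wet weight normalized to total body weight.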

[11] = Clearance in mouse at 3 mg/kg, iv; assay type: ADME, organism-based; conditions: in vivo; in short: as §1
Rattus norvegicus [12] = assay: Reduction in uterine wet weight in ethynyl estradiol-stimulated CD-IGS rat at 10 mg/kg, po dosed daily for 3 days by gavage followed 15 mins later by 0.1 mg/kg, po ethynyl estradiol and measured 24 hrs after last dose by immature rat uterine wet weight assay; assay type: functional
In short: (§3)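 Female immature CD-IGS rats, 21 days old on arrival; oral gavage of vehicle or compound daily for 3 days, ethynyl estradiol 0.1 mg/kg orally 15 min after each dose. Day 4, 24 h post-dose, plasma taken, then uterus removed and weighed. Reduction = 100 x (VehicleEE – Cpd)/(VehicleEE – Vehicle).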

[13] = AUC in human MCF7 cells xenografted nu/nu mouse implanted with 17beta-estradiol time release pellets dosed orally once daily for 4 weeks; assay type: ADME, organism-based; conditions: in vivo, po
Rattus norvegicus [14] = assay: Reduction in uterine wet weight in ethynyl estradiol-stimulated CD-IGS rat at 1 mg/kg, po dosed daily for 3 days by gavage followed 15 mins later by 0.1 mg/kg, po ethynyl estradiol and measured 24 hrs after last dose by immature rat uterine wet weight assay; assay type: functional; in short: as §3
Estrogen receptor [15] = molecular target: T1, Estrogen receptor (Homo sapiens, UniProt P03372); assay: Binding affinity to ERalpha (unknown origin)
T1 sequence (P03372 whole entry): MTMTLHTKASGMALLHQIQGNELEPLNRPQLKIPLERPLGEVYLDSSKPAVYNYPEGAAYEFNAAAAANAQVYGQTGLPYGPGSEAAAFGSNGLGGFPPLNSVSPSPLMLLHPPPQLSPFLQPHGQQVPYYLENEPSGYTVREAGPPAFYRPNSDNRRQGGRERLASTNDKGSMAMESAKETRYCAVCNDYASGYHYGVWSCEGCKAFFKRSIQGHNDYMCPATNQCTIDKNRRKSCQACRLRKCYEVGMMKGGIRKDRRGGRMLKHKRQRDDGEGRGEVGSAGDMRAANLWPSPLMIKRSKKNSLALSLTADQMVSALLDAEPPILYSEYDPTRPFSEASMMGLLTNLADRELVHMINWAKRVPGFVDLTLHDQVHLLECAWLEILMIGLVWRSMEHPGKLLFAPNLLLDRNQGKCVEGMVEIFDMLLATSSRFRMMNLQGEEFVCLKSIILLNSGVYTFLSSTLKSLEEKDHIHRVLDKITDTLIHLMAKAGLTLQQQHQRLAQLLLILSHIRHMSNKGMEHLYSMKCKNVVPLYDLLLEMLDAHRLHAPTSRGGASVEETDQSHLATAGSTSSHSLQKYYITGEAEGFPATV

MCF7 [16] = assay: Antitumor activity against human MCF7 cells xenografted in nu/nu mouse model of tamoxifen-resistant breast cancer xenograft implanted with 17beta-estradiol time release pellets assessed as reduction tumor volume at 60 mg/kg, po qd for 4 weeks; assay type: functional, organism-based
In short: (§4)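 Female nu/nu mice with 0.72 mg 60-day 17β-estradiol pellets bearing MCF-7 tumors, pretreated with oral tamoxifen citrate; at ~150-250 mm3 (mean 200 mm3) randomized, tamoxifen stopped, then dosed daily for 4 weeks; tumor volume (length x width2/2) and body weight twice weekly.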

Estrogen receptor [17] = molecular target: T1, Estrogen receptor; assay: Induction of ERalpha degradation in human MCF7 cells in phenol red free RPMI medium containing 5% charcoal dextran-treated FBS incubated for 4 hrs by SP1 and anti-ER rabbit monocolnal antibody based in-cell Western assay
MCF7 [18] = assay: Antitumor activity against human MCF7 cells xenografted in nu/nu mouse model of tamoxifen-sensitive breast cancer xenograft implanted with 17beta-estradiol time release pellets assessed as reduction tumor volume at 6 mg/kg, po qd for 4 weeks; assay type: functional, organism-based
[19] = Half life in mouse at 3 mg/kg, iv; assay type: ADME, organism-based; conditions: in vivo; in short: as §1
[20] = Cmax in mouse at 10 mg/kg, po; assay type: ADME, organism-based; design: dose 10 mg/kg, route oral; conditions: in vivo; in short: as §1
[21] = Volume of distribution at steady state in mouse at 3 mg/kg, iv; assay type: ADME, organism-based; conditions: in vivo, read-out: Vdss; in short: as §1
[22] = AUC (0 to infinity) in rat at 10 mg/kg, po; assay type: ADME, organism-based; design: dose 10 mg/kg, route oral, time infinity; conditions: in vivo
Rattus norvegicus [23] = assay: Reduction in uterine wet weight in ethynyl estradiol-stimulated CD-IGS rat at 60 mg/kg, po dosed daily for 3 days by gavage followed 15 mins later by 0.1 mg/kg, po ethynyl estradiol and measured 24 hrs after last dose by immature rat uterine wet weight assay; assay type: functional; in short: as §3
MCF7 [24] = assay: Antitumor activity against human MCF7 cells xenografted in nu/nu mouse model of tamoxifen-sensitive breast cancer xenograft implanted with 17beta-estradiol time release pellets assessed as reduction tumor volume at 60 mg/kg, po qd for 4 weeks; assay type: functional, organism-based
MCF7 [25] = assay: Antitumor activity against human MCF7 cells xenografted in nu/nu mouse model of tamoxifen-resistant breast cancer xenograft implanted with 17beta-estradiol time release pellets assessed as reduction tumor volume at 120 mg/kg, po qd for 4 weeks; assay type: functional, organism-based; in short: as §4
Rattus norvegicus [26] = assay: In-vivo agonist activity at ERalpha in CD-IGS rat assessed as increase in uterine wet weight at 60 mg/kg, po dosed daily for 3 days by gavage and measured 24 hrs after last dose by immature rat uterine wet weight assay; assay type: functional, organism-based; in short: as §2
[27] = Clearance in Sprague-Dawley rat at 1 mg/kg, iv; assay type: ADME, organism-based; conditions: in vivo
[28] = Oral bioavailability in Sprague-Dawley rat at 2 mg/kg; assay type: ADME, organism-based; conditions: in vivo

SMILES	pIC50 (MCF7 [3])	AUC [6] [ng·h/mL]	pIC50 (Estrogen receptor [17])	other results
CC1=C(c2cccc(O)c2)C(c2ccc(OC[C@H](C)N3CC[C@@H](C)C3)cc2)Oc2ccc(O)cc21 (some centres not stated)	9.70	590	9.70	AUC(0-inf) [1]: 590 ng·h/mL; Cmax [2]: 140 ng/mL; clearance [4]: 33 mL/min/kg; bioavailability [5]: 13%; half-life [7]: 2.9 h; Vd [8]: 8 L/kg; bioavailability [9]: 18%; Activity (Rattus norvegicus [10]): Active; clearance [11]: 38 mL/min/kg; inhibition (INH) (Rattus norvegicus [12]): 111%; AUC at 672 h [13]: 4600 ng·h/mL; inhibition (INH) (Rattus norvegicus [14]): 99%; pIC50 (Estrogen receptor [15]): 8.29; Activity (MCF7 [16]): Active; Activity (MCF7 [18]): Active; half-life [19]: 3.6 h; Cmax [20]: 100 ng/mL; Vd [21]: 6.2 L/kg; AUC(0-inf) [22]: 930 ng·h/mL
CC1=C(c2cccc(O)c2)[C@@H](c2ccc(OC[C@H](C)N3CC[C@@H](C)C3)cc2)Oc2ccc(O)cc21	7.23	–	8.01	pIC50 (Estrogen receptor [15]): 6.87
CC1=C(c2cccc(O)c2)[C@H](c2ccc(OC[C@H](C)N3CC[C@@H](C)C3)cc2)Oc2ccc(O)cc21	10.00	–	10.00	pIC50 (Estrogen receptor [15]): 8.55
CC1=C(c2cccc(F)c2)C(c2ccc(OC[C@H](C)N3CC[C@@H](C)C3)cc2)Oc2ccc(O)cc21 (some centres not stated)	9.00	350	9.30	–
CC1=C(c2cccc(O)c2)C(c2ccc(OCCN3CC[C@H](C)C3)cc2)Oc2ccc(O)cc21 (some centres not stated)	9.52	–	9.70	–
CC1=C(c2ccc(S(C)(=O)=O)cc2)C(c2ccc(OC[C@H](C)N3CC[C@@H](C)C3)cc2)Oc2ccc(O)cc21 (some centres not stated)	7.57	–	8.24	–
CC1=C(c2cccc(C#N)c2)C(c2ccc(OC[C@H](C)N3CC[C@@H](C)C3)cc2)Oc2ccc(O)cc21 (some centres not stated)	8.59	–	9.15	–
CC1=C(c2cccc(O)c2)C(c2ccc(OC[C@H](C)N3CC[C@H](C)C3)cc2)Oc2ccc(O)cc21 (some centres not stated)	9.70	–	9.70	–
CC1=C(c2ccc(O)cc2)C(c2ccc(OC[C@H](C)N3CC[C@@H](C)C3)cc2)Oc2ccc(O)cc21 (some centres not stated)	10.00	460	10.00	inhibition (INH) (Rattus norvegicus [14]): 113%
CC/C(=C(\c1ccccc1)c1ccc(OCCN(C)C)cc1)c1ccccc1 [TAMOXIFEN]	–	–	–	inhibition (INH) (Rattus norvegicus [23]): 78%; Activity (MCF7 [24]): Active; Activity (MCF7 [25]): inactive; Activity (Rattus norvegicus [26]): Active
Oc1ccc([C@H]2Sc3ccc(O)cc3O[C@H]2c2ccc(OCCN3CCCCC3)cc2)cc1	–	–	–	clearance [27]: 154 mL/min/kg; bioavailability [28]: 0%
CC1=C(c2ccccc2)C(c2ccc(OC[C@H](C)N3CC[C@@H](C)C3)cc2)Oc2ccc(O)cc21 (some centres not stated)	9.40	1000	9.40	–
Oc1ccc([C@H]2Sc3cc(O)ccc3O[C@H]2c2ccc(OCCN3CCCCC3)cc2)cc1	–	–	–	clearance [27]: 5 mL/min/kg; bioavailability [28]: 31%
CC1=C(c2cccc(O)c2)C(c2ccc(OCCN3CCCCCC3)cc2)Oc2ccc(O)cc21 (configuration not stated)	9.70	–	9.70	–
CC1=C(c2cccc(O)c2)C(c2ccc(OC[C@H](C)N3CCCCCC3)cc2)Oc2ccc(O)cc21 (some centres not stated)	9.70	–	9.70	–
CC1=C(c2ccc(C#N)cc2)C(c2ccc(OC[C@H](C)N3CC[C@@H](C)C3)cc2)Oc2ccc(O)cc21 (some centres not stated)	8.00	2000	–	pIC50 (Estrogen receptor [17]; mcf7): 8.82
CC1=C(c2ccc(O)cc2)[C@H](c2ccc(OCCN3CCCCC3)cc2)Oc2cc(O)ccc21 [ACOLBIFENE]	–	90	–	–
